Key:
Assay type in all cases: functional
[1] = tested on: RPMI-8226; test: Anticancer activity against human RPMI8226 cells assessed as cell growth at 10 uM after 48 hrs by sulforhodamine B assay relative to control; settings: RPMI-8226, 48 h, read-out: Activity
In short: (§1)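 Single-dose NCI-60 panel screen: compound added at 10 µM and the culture incubated 48 h. The end point was read by protein staining with sulforhodamine B. The value is percent growth of treated cells relative to untreated control cells, reported as a mean graph across the panel.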

[2] = tested on: LOX IMVI; test: Anticancer activity against human LOXIMVI cells assessed as cell growth at 10 uM after 48 hrs by sulforhodamine B assay relative to control; settings: read-out: Activity; in short: as §1
[3] = tested on: NCI-H23; test: Anticancer activity against human NCI-H23 cells assessed as cell growth at 10 uM after 48 hrs by sulforhodamine B assay relative to control; settings: NCI-H23, 48 h, read-out: Activity; in short: as §1
[4] = tested on: OVCAR-5; test: Anticancer activity against human OVCAR5 cells assessed as cell growth at 10 uM after 48 hrs by sulforhodamine B assay relative to control; settings: OVCAR-5, 48 h, read-out: Activity; in short: as §1
[5] = tested on: PC-3; test: Anticancer activity against human PC3 cells assessed as cell growth at 10 uM after 48 hrs by sulforhodamine B assay relative to control; settings: PC-3, 48 h, read-out: Activity; in short: as §1
[6] = tested on: IGROV-1; test: Anticancer activity against human IGROV1 cells assessed as cell growth at 10 uM after 48 hrs by sulforhodamine B assay relative to control; settings: IGROV-1, 48 h, read-out: Activity; in short: as §1
[7] = tested on: SF-295; test: Anticancer activity against human SF295 cells assessed as cell growth at 10 uM after 48 hrs by sulforhodamine B assay relative to control; settings: SF-295, 48 h, read-out: Activity; in short: as §1
[8] = tested on: NCI-H522; test: Anticancer activity against human NCI-H522 cells assessed as cell growth at 10 uM after 48 hrs by sulforhodamine B assay relative to control; settings: NCI-H522, 48 h, read-out: Activity; in short: as §1
[9] = tested on: A549; test: Anticancer activity against human A549/ATCC cells assessed as cell growth at 10 uM after 48 hrs by sulforhodamine B assay relative to control; settings: A549, 48 h, read-out: Activity; in short: as §1
[10] = tested on: MCF7; test: Anticancer activity against human MCF7 cells assessed as cell growth at 10 uM after 48 hrs by sulforhodamine B assay relative to control; settings: MCF7, 48 h, read-out: Activity; in short: as §1
[11] = tested on: EKVX; test: Anticancer activity against human EKVX cells assessed as cell growth at 10 uM after 48 hrs by sulforhodamine B assay relative to control; settings: read-out: Activity; in short: as §1
[12] = tested on: SK-MEL-28; test: Anticancer activity against human SK-MEL-28 cells assessed as cell growth at 10 uM after 48 hrs by sulforhodamine B assay relative to control; settings: SK-MEL-28, 48 h, read-out: Activity; in short: as §1
[13] = tested on: MDA-MB-435; test: Anticancer activity against human MDA-MB-435 cells assessed as cell growth at 10 uM after 48 hrs by sulforhodamine B assay relative to control; settings: MDA-MB-435, 48 h, read-out: Activity; in short: as §1
[14] = tested on: HCT-116; test: Anticancer activity against human HCT116 cells assessed as cell growth at 10 uM after 48 hrs by sulforhodamine B assay relative to control; settings: HCT-116, 48 h, read-out: Activity; in short: as §1
[15] = tested on: Malme-3M; test: Anticancer activity against human MALME-3M cells assessed as cell growth at 10 uM after 48 hrs by sulforhodamine B assay relative to control; settings: read-out: Activity; in short: as §1
[16] = tested on: SK-MEL-5; test: Anticancer activity against human SK-MEL-5 cells assessed as cell growth at 10 uM after 48 hrs by sulforhodamine B assay relative to control; settings: SK-MEL-5, 48 h, read-out: Activity; in short: as §1
[17] = tested on: M14; test: Anticancer activity against human M14 cells assessed as cell growth at 10 uM after 48 hrs by sulforhodamine B assay relative to control; settings: M14, 48 h, read-out: Activity; in short: as §1
[18] = tested on: MDA-MB-468; test: Anticancer activity against human MDA-MB-468 cells assessed as cell growth at 10 uM after 48 hrs by sulforhodamine B assay relative to control; settings: MDA-MB-468, 48 h, read-out: Activity; in short: as §1
[19] = tested on: KM12; test: Anticancer activity against human KM12 cells assessed as cell growth at 10 uM after 48 hrs by sulforhodamine B assay relative to control; settings: KM12, 48 h, read-out: Activity; in short: as §1
[20] = tested on: NCI-H226; test: Anticancer activity against human NCI-H226 cells assessed as cell growth at 10 uM after 48 hrs by sulforhodamine B assay relative to control; settings: NCI-H226, 48 h, read-out: Activity; in short: as §1
[21] = tested on: DU-145; test: Anticancer activity against human DU145 cells assessed as cell growth at 10 uM after 48 hrs by sulforhodamine B assay relative to control; settings: DU-145, 48 h, read-out: Activity; in short: as §1
[22] = tested on: HT-29; test: Anticancer activity against human HT-29 cells assessed as cell growth at 10 uM after 48 hrs by sulforhodamine B assay relative to control; settings: HT-29, 48 h, read-out: Activity; in short: as §1
[23] = tested on: SW-620; test: Anticancer activity against human SW620 cells assessed as cell growth at 10 uM after 48 hrs by sulforhodamine B assay relative to control; settings: SW-620, 48 h, read-out: Activity
In short: (§2)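 NCI-60 single-dose screen: compound added at 10 µM, cultures incubated 48 h. End point by sulforhodamine B protein-binding dye. Value reported as percent growth of treated cells relative to untreated control cells.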

[24] = tested on: HOP-62; test: Anticancer activity against human HOP62 cells assessed as cell growth at 10 uM after 48 hrs by sulforhodamine B assay relative to control; settings: HOP-62, 48 h, read-out: Activity; in short: as §1
[25] = tested on: MDA-MB-231; test: Anticancer activity against human MDA-MB-231 cells assessed as cell growth at 10 uM after 48 hrs by sulforhodamine B assay relative to control; settings: MDA-MB-231, 48 h, read-out: Activity; in short: as §1
[26] = tested on: U-251; test: Anticancer activity against human U251 cells assessed as cell growth at 10 uM after 48 hrs by sulforhodamine B assay relative to control; settings: U-251, 48 h, read-out: Activity; in short: as §2
[27] = tested on: NCI-H322M; test: Anticancer activity against human NCI-H322M cells assessed as cell growth at 10 uM after 48 hrs by sulforhodamine B assay relative to control; settings: read-out: Activity; in short: as §1
[28] = tested on: CAKI-1; test: Anticancer activity against human Caki1 cells assessed as cell growth at 10 uM after 48 hrs by sulforhodamine B assay relative to control; settings: CAKI-1, 48 h, read-out: Activity; in short: as §1
[29] = tested on: RXF 393; test: Anticancer activity against human RXF393 cells assessed as cell growth at 10 uM after 48 hrs by sulforhodamine B assay relative to control; settings: RXF 393, 48 h, read-out: Activity; in short: as §1
[30] = tested on: SN12C; test: Anticancer activity against human SN12C cells assessed as cell growth at 10 uM after 48 hrs by sulforhodamine B assay relative to control; settings: read-out: Activity; in short: as §1
[31] = tested on: COLO 205; test: Anticancer activity against human COLO205 cells assessed as cell growth at 10 uM after 48 hrs by sulforhodamine B assay relative to control; settings: COLO 205, 48 h, read-out: Activity; in short: as §1

SMILES | growth at 10 µM [1] | growth at 10 µM [2] | growth at 10 µM [3] | growth at 10 µM [4] | growth at 10 µM [5] | growth at 10 µM [6] | growth at 10 µM [7] | growth at 10 µM [8] | growth at 10 µM [9] | growth at 10 µM [10] | growth at 10 µM [11] | growth at 10 µM [12] | growth at 10 µM [13] | growth at 10 µM [14] | growth at 10 µM [15] | growth at 10 µM [16] | growth at 10 µM [17] | growth at 10 µM [18] | growth at 10 µM [19] | growth at 10 µM [20] | also measured
C=C1CC[C@@H]2[C@](C)(COC(C)=O)[C@H](OC(C)=O)CC[C@@]2(C)[C@H]1CC(Nc1ccc(S(=O)(=O)Nc2cc(C)on2)cc1)C1=CCOC1=O (stereo not given in full) | -15.2% | -72.7% | 71% | 52.2% | 70.8% | 62.6% | 100% | -20.2% | 72.2% | 12.2% | 82% | 38.1% | 35% | -1.13% | 56.6% | 44.1% | 29.9% | 3.23% | 30.5% | 79.5% | growth at 10 µM [21]: 71.1%; growth at 10 µM [22]: -11%; growth at 10 µM [23]: 14.7%; growth at 10 µM [24]: 60.2%; growth at 10 µM [25]: 61.1%; growth at 10 µM [26]: 30%; growth at 10 µM [27]: 80.4%; growth at 10 µM [28]: 44%; growth at 10 µM [29]: 29.8%; growth at 10 µM [30]: 31.8%; growth at 10 µM [31]: 29%
C=C1CC[C@@H]2[C@](C)(COC(C)=O)[C@H](OC(C)=O)CC[C@@]2(C)[C@H]1CC(Nc1ccc(S(=O)(=O)Nc2ccc(Cl)nn2)cc1)C1=CCOC1=O (stereo not given in full) | -19.2% | -84.6% | 58.2% | 44.6% | 38.4% | 43.3% | 92.8% | -34.5% | 61.6% | 16.8% | 87.3% | 6.66% | 8.13% | -34.1% | 55.3% | 35.8% | 10.7% | -32.3% | 27% | -10% | growth at 10 µM [21]: 40.2%; growth at 10 µM [22]: -18.3%; growth at 10 µM [23]: -37.7%; growth at 10 µM [24]: 47.9%; growth at 10 µM [25]: 23.8%; growth at 10 µM [26]: -41.2%; growth at 10 µM [27]: 57%; growth at 10 µM [28]: 31.8%; growth at 10 µM [29]: -13.4%; growth at 10 µM [30]: -27.6%; growth at 10 µM [31]: 18%
C=C1CC[C@@H]2[C@](C)(COC(C)=O)[C@H](OC(C)=O)CC[C@@]2(C)[C@H]1CC(Nc1ccc(S(=O)(=O)Nc2ncccn2)cc1)C1=CCOC1=O (stereo not given in full) | -12.7% | -79.8% | 29.6% | -1.98% | 15.1% | 7.21% | 68% | -67.7% | 44.7% | -19.6% | 68.3% | -17.7% | -14.8% | -55% | -4.93% | 24.1% | 4.76% | -54% | -13.2% | -16.6% | growth at 10 µM [21]: 14.9%; growth at 10 µM [22]: -48.6%; growth at 10 µM [23]: -70%; growth at 10 µM [24]: 126%; growth at 10 µM [25]: -1.01%; growth at 10 µM [26]: -19%; growth at 10 µM [27]: 50.9%; growth at 10 µM [28]: 50.2%; growth at 10 µM [29]: -70%; growth at 10 µM [30]: 7.64%; growth at 10 µM [31]: -12.1%
C=C1CC[C@@H]2[C@](C)(COC(C)=O)[C@H](OC(C)=O)CC[C@@]2(C)[C@H]1CC(Nc1ccc(S(=O)(=O)Nc2nc(C)cc(C)n2)cc1)C1=CCOC1=O (stereo not given in full) | 2.24% | -60.6% | 84.3% | 103% | 65.2% | 81.5% | 97% | 22% | 65.3% | 40.3% | 74.5% | 83.5% | 67% | 39.2% | 96.3% | 74.2% | 63.8% | 41% | 64.7% | 86.7% | growth at 10 µM [21]: 82.3%; growth at 10 µM [22]: 46.2%; growth at 10 µM [23]: 40%; growth at 10 µM [24]: 103%; growth at 10 µM [25]: 107%; growth at 10 µM [26]: 48.2%; growth at 10 µM [27]: 97.2%; growth at 10 µM [28]: 74%; growth at 10 µM [29]: 85.1%; growth at 10 µM [30]: 38.2%; growth at 10 µM [31]: 77%
C=C1CC[C@@H]2[C@](C)(COC(C)=O)[C@H](OC(C)=O)CC[C@@]2(C)[C@H]1CC(Nc1ccc(S(=O)(=O)Nc2nccc(C)n2)cc1)C1=CCOC1=O (stereo not given in full) | -5.56% | -72.9% | 48.4% | 26.9% | 41.5% | 25.8% | 78.7% | -50.6% | 63.4% | 0.14% | 79.2% | -7.05% | 0.23% | -32.2% | -0.7% | 45% | 11.2% | -45.8% | 13.2% | -12.1% | growth at 10 µM [21]: 38.5%; growth at 10 µM [22]: -28.2%; growth at 10 µM [23]: -49.6%; growth at 10 µM [24]: 156%; growth at 10 µM [25]: 13.3%; growth at 10 µM [26]: 14.6%; growth at 10 µM [27]: 64.8%; growth at 10 µM [28]: 61.4%; growth at 10 µM [29]: -38.3%; growth at 10 µM [30]: 25.1%; growth at 10 µM [31]: 9.64%

Source: ChEMBL document CHEMBL4033712, “Synthesis and biological evaluation of new C-12(α/β)-(N-) sulfamoyl-phenylamino-14-deoxy-andrographolide derivatives as potent anti-cancer agents” (Bioorg Med Chem Lett, 2017)
